Assays:
Cytochrome P450 3A4 = Cytochrome P450 3A4 (Homo sapiens, UniProt P08684); experiment: Inhibition of CYP3A4 after 30 mins by fluorometric assay; type: ADME
How it was run: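 cDNA-expressed CYP3A4 in insect cell microsomes (with insect cell control protein) O-dealkylating 7-benzyloxy-4-trifluoromethylcoumarin to fluorescent 7-HFC. Samples in MeOH, 8-point 1:3 serial dilutions in pH 7.4 potassium phosphate with an NADP+/glucose-6-phosphate/G6PDH/MgCl2 regenerating system. 10 min prewarm, 30 min at 37 °C, stopped with acetonitrile–Tris base. Triplicate; IC50 by linear interpolation.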

Cytochrome P450 2D6 = Cytochrome P450 2D6 (Homo sapiens, UniProt P10635); experiment: Inhibition of CYP2D6 after 30 mins by fluorometric assay; type: ADME
Sequence of Cytochrome P450 2D6 (P10635 whole entry): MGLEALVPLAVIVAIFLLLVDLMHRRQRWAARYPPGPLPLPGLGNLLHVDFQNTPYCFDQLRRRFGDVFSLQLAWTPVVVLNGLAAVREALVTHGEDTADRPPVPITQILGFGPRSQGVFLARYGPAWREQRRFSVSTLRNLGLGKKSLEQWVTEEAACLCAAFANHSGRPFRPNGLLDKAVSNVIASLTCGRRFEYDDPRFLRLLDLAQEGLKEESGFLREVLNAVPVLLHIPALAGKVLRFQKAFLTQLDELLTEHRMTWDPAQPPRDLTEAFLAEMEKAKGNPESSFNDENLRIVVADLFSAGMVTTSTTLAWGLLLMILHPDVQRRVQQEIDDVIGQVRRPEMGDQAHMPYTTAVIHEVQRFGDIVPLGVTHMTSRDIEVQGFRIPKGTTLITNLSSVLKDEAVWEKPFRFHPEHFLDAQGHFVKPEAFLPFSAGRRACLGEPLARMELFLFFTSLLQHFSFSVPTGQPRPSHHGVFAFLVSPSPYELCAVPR
How it was run: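 cDNA-expressed CYP2D6 in insect cell microsomes with AMMC ([…] in the enzyme/substrate mix), in pH 7.4 phosphate buffer with an NADP+/glucose-6-phosphate/G6PDH/MgCl2 regenerating system. Compound in MeOH, eight-point 1:3 serial dilution. 10 min prewarm, then 30 min at 37 °C. Stopped with acetonitrile–Tris. Triplicate; IC50 by linear interpolation.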

Sequence of Cytochrome P450 3A4 (P08684 whole entry): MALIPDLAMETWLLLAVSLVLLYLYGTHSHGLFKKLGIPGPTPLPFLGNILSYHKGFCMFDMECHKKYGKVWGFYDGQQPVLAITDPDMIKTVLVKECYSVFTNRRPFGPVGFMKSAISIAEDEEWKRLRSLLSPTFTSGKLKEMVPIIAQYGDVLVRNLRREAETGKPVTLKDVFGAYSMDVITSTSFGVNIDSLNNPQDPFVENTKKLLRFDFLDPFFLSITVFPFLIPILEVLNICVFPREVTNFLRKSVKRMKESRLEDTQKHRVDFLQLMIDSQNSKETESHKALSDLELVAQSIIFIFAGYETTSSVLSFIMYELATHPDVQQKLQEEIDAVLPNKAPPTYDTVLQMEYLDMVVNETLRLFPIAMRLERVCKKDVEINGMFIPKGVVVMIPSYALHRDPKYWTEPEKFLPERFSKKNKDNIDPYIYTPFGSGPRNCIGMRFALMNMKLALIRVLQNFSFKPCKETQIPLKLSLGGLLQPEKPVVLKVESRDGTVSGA

IC50 (Cytochrome P450 3A4)	IC50 (Cytochrome P450 2D6)	SMILES	IC50 (Cytochrome P450 3A4; read-out: IC50) [µM]	IC50 (Cytochrome P450 2D6; read-out: IC50) [µM]
Not Active	Not Active	COc1cc2c(cc1O)C(=O)[C@@H](CO)[C@H](CO)C2		
		COc1cc(C[C@H]2CO[C@H](c3ccc(O)c(OC)c3)[C@H]2CO)ccc1O [LARICIRESINOL]	25.6	> 100
		COc1cc([C@H]2OC[C@H]([C@@H](O)c3ccc(O)c(OC)c3)[C@@H]2CO)ccc1O	66.5	> 100
Not Active	Not Active	COc1cc([C@H](O)[C@H]2CO[C@H](c3ccc(O)c(O)c3)[C@H]2CO)ccc1O [(7R)-7-HYDROXYTAXIRESINOL]		
		COc1cc(C[C@H]2CO[C@H](c3ccc(O)c(O)c3)[C@H]2CO)ccc1O [TAXIRESINOL]	85.6	68.1
		COc1cc([C@H]2c3cc(O)c(OC)cc3C[C@@H](CO)[C@@H]2CO)ccc1O [ISOLARICIRESINOL]	> 100	97.7
		COc1cc([C@@H]2Oc3cc(CCCO)ccc3O[C@H]2CO)ccc1O	54.2	> 100
Not Active	Not Active	COc1cc2c(cc1O)[C@H](c1ccc(O)c(O)c1)[C@@H](CO)[C@H](CO)C2 [ISOTAXIRESINOL]		
		COc1cc(C[C@@H](CO)[C@H](CO)Cc2ccc(O)c(OC)c2)ccc1O [(+)-SECOISOLARICIRESINOL]	47.3	> 100
		COc1cc([C@H]2c3cc(O)c(OC)cc3C[C@H]3C(=O)OC[C@H]23)ccc1O [ALPHA-CONIDENDRIN]	0.2	17.7

SMILES	IC50 (Cytochrome P450 3A4)	IC50 (Cytochrome P450 2D6)	IC50 (Cytochrome P450 3A4; read-out: IC50) [µM]	IC50 (Cytochrome P450 2D6; read-out: IC50) [µM]
COc1cc([C@@H](O)[C@@H]2CO[C@H](c3ccc(O)c(OC)c3)[C@H]2CO)ccc1O [TANEGOOL]	Not Active	Not Active		

Source: ChEMBL document CHEMBL1667737, “Cytochrome P450 3A4 inhibitory constituents of the wood of Taxus yunnanensis” (J Nat Prod, 2011)
